Holding throughout (format): functional, organism-based
Assay [1] relates to Rattus norvegicus. In words: DOPA accumulation in corpus striatum of reserpinized rats following subcutaneous administration at highest dose tested (50 umol/kg); Inactive.
Assay [2] relates to Rattus norvegicus. In words: 5-HTP accumulation in limbic system of reserpinized rats following subcutaneous administration at highest dose tested (50 umol/kg); Inactive.
The species named for assay [3] is Rattus norvegicus. In words: Compound was tested for gross behavioral response in rats; no change.
Assay [4] deals with Rattus norvegicus. Kind of assay: 5-HTP accumulation in corpus striatum of reserpinized rats following subcutaneous administration at highest dose tested (50 umol/kg); Inactive.
Assay [5] relates to Rattus norvegicus. In words: DOPA accumulation in hemispheres of reserpinized rats following subcutaneous administration at highest dose tested (50 umol/kg); Inactive.
For assay [6], the system named is Rattus norvegicus. Kind of assay: DOPA accumulation in limbic system of reserpinized rats following subcutaneous administration at highest dose tested (50 umol/kg); Inactive.
Assay [7] concerns Rattus norvegicus. In words: 5-HTP accumulation in hemispheres of reserpinized rats following subcutaneous administration at highest dose tested (50 umol/kg); Inactive.
The species named for assay [8] is Rattus norvegicus. Kind of assay: Compound was tested for gross behavioral response in rats; partial 5-HT syndrome.
Assay [9] has as its system Rattus norvegicus. Kind of assay: DOPA accumulation in limbic system of reserpinized rats following peroral administration at highest dose tested (50 umol/kg); Inactive.
For assay [10], the system named is Rattus norvegicus. In words: DOPA accumulation in corpus striatum of reserpinized rats following peroral administration at highest dose tested (50 umol/kg); Inactive.
For assay [11], the species on record is Rattus norvegicus. In words: Compound was tested for gross behavioral response in rats; full-blown 5-HT syndrome.
Assay [12] relates to Rattus norvegicus. Kind of assay: Oral availability obtained from blood plasma levels of the parent compound following 5 umol /kg intravenous and 40 umol /kg peroral administration. Put shortly: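 Male Sprague-Dawley rats (300 g) sampled from arterial catheters 24 h after surgery over 10-24 h. Dosing was 5 µmol/kg iv and 40 µmol/kg po, with oral rats fasted 18 h. Parent drug in blood measured by GC/MS after pH 11 dichloromethane extraction with internal standard, samples run in duplicate. Availability from po/iv AUC ratio (n = 4).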

Assay [13] deals with Rattus norvegicus. Kind of assay: DOPA accumulation in hemispheres of reserpinized rats following peroral administration at highest dose tested (50 umol/kg); Inactive.

The source made the active and inactive calls. The rule behind the calls is not given here.

In the case of `CCCN1CCC2c3c(cccc3C(N)=O)CC[C@@H]21` (single isomer, unassigned; (+)-3b), the ED50 entry with Rattus norvegicus [1], with Rattus norvegicus [2], in the assay with Rattus norvegicus [4], with Rattus norvegicus [5], with Rattus norvegicus [6] and in the assay on Rattus norvegicus [7] was “inactive” in each case. In addition, the Response result in the assay listed under Rattus norvegicus [3] is “inactive”.

For the compound `CCCN1CC[C@H]2c3c(cccc3C(N)=O)CC[C@H]21` (stereo in doubt; (-)-3b), the ED50 result with Rattus norvegicus [1], with Rattus norvegicus [5] and with Rattus norvegicus [6] was “inactive” throughout. Besides, the Response entry in the assay filed under Rattus norvegicus [8] was “Partially active”.

`CCCN1CC[C@H]2c3c(cccc3C(N)=O)CC[C@H]21` (stereo in doubt; (-)-3a): the NA entry with Rattus norvegicus [1], in the assay on Rattus norvegicus [9], in the assay with Rattus norvegicus [10], with Rattus norvegicus [5], with Rattus norvegicus [6] and in the assay with Rattus norvegicus [13] was “inactive” throughout. In the assay filed under Rattus norvegicus [11], the Response entry is “Active”. Also, the bioavailability in the assay on Rattus norvegicus [12] turned out to be 46%.

With `CCCN1CCC2c3c(cccc3C(N)=O)CC[C@@H]21` (single isomer, unassigned; (+)-3a), the ED50 entry in the assay with Rattus norvegicus [1], in the assay with Rattus norvegicus [5] and with Rattus norvegicus [6] was “inactive” in each case. Further, the Response entry in the assay filed under Rattus norvegicus [8] is “Partially active”.
